# Pf Dd2 growth – inhibitors of Plasmodium falciparum Dd2 growth; activity change, % at 10 µM; P. falciparum Dd2 growth, SYBR Green, 72 h; hits give low values; actives 2.3% (n = 94,000); AID 1159554; in the data active = activity change below about -80%; inconclusive = no clear call, values can overlap the other calls
# KDM4C inh – KDM4C (human) demethylase inhibition | Q9H3R0 | GST-KDM4C 2-372, H3K9me3 peptide, LANCE TR-FRET | inhibition, % at 12.5 µM | actives 0.15% (n = 96,000) | AID 720574;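 active = mean replicate inhibition above about 25%, with at least 55% of replicates also reaching it, limit read from the data, passing the limit was not always enough; inconclusive = only one of those two conditions met; inactive = neither condition met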
#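 Compound: one test concentration per compound; Material: GST-GASC-1 enzyme fragment 2-372; Amount: GASC-1 enzyme at 10 nM final in reaction; Also added: H3K9me3 peptide substrate, Fe(II), 2-oxoglutarate; Technique: LANCE TR-FRET; Times: 30 min demethylation and 1 h detection at room temperature.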
# T cruzi growth-1 – inhibitors of T. cruzi proliferation | T. cruzi beta-gal in NIH3T3, GalScreen luminescence, 90 h | inhibition, % at 8.34 µM | AID 624255 | actives 5.9% (n = 77,000);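 active = mean inhibition above about 93%, with at least 55% of replicates each passing it, limit read from the data, passing the limit was not always enough; inconclusive = only one of those two conditions holds; inactive = neither condition holds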
# IDH1 mut inh – blocks human IDH1 R132H reductase activity | O75874 | diaphorase/resazurin fluorescence, 60 min | inhibition, % at 10 µM | actives 0.18% (n = 70,000) | AID 624101; in the data active = inhibition above about 34%; inconclusive = no clear call, values can overlap the other calls; inactive = below about 11%
# Target sequence (O75874 whole entry R132H): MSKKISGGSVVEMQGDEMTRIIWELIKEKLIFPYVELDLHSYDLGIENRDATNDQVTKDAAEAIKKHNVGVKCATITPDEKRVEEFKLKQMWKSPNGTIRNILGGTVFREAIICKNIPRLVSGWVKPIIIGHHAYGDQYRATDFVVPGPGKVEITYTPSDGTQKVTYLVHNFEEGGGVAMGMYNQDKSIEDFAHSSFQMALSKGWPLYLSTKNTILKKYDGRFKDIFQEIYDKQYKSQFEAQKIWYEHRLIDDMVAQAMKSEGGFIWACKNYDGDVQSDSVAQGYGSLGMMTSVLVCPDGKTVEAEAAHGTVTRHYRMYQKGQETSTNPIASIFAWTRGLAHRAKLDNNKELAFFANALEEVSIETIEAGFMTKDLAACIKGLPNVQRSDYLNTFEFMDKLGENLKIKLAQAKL
# T cruzi growth-2 – Trypanosoma cruzi proliferation inhibition. shares compounds with T cruzi growth-1. T. cruzi beta-gal in NIH3T3, GalScreen luminescence, 90 h. inhibition, % at 8.35 µM. actives 72% (n = 5,600). AID 651739;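 active = mean replicate inhibition above about 95% and at least 55% of replicates individually reaching it, limit read from the data; inconclusive = only one of the two criteria is met; inactive = neither criterion is met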
# T cruzi growth-3 – Trypanosoma cruzi proliferation inhibition | inhibition, % at 2.09 µM | T. cruzi beta-gal in NIH3T3, GalScreen luminescence, 90 h | shares compounds with T cruzi growth-1 | AID 651740 | actives 21% (n = 5,600);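 active = mean inhibition above about 95%, with at least 55% of replicates also reaching it, limit read from the data; inconclusive = meets just one of the two conditions; inactive = meets neither condition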
# 3T3 cytotox – cytotoxicity in mouse NIH/3T3 fibroblasts; shares compounds with T cruzi growth-1; NIH/3T3 viability, CellTiter-Glo ATP luminescence, 90 h; cytotoxicity (signal decrease), % at 8.35 µM; actives 14% (n = 5,600);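 active = mean signal decrease across replicates above about 35% based on untreated-well scatter, with enough replicates individually passing, limit read from the data; inconclusive = no rule stated though some were filed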
# 3T3 cytotox 2 – NIH/3T3 (mouse) viability loss; shares compounds with T cruzi growth-1; NIH/3T3 viability, CellTiter-Glo ATP luminescence, 90 h; inhibition, % at 24.9 µM; actives 56% (n = 5,600);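 active = mean loss of cell viability signal at or above a set limit, and enough replicates individually reaching it; inconclusive = meets only the mean limit or only the replicate share; inactive = meets neither condition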
# Numbers stand for hits; i = inactive; ? = inconclusive; nt = no result shown. In the library only some 5.9% were active in any assay of this set; here they are far more common.
SMILES,Pf Dd2 growth,KDM4C inh,T cruzi growth-1,IDH1 mut inh,T cruzi growth-2,T cruzi growth-3,3T3 cytotox,3T3 cytotox 2
C[C@H](CO)N1C[C@H](C)[C@@H](CN(C)Cc2ccc3c(c2)OCO3)Oc2ccc(NS(=O)(=O)c3ccccc3)cc2C1=O,i,i,i,i,nt,nt,nt,nt
COc1ccccc1C#Cc1ccc([C@@H]2[C@H](C#N)N(C(=O)C3CC3)[C@H]2CO)cc1,i,i,i,nt,nt,nt,nt,nt
COc1cccc(NC(=O)N(C)C[C@H]2Oc3cc(C#Cc4ccc(F)cc4)ccc3S(=O)(=O)N([C@@H](C)CO)C[C@H]2C)c1,i,i,116,nt,i,102,i,i
CCOC(=O)N1CCN(Cc2nnc(-c3ccc4c(c3)OCO4)o2)CC1,nt,nt,nt,i,nt,nt,nt,nt
C[C@H](CO)N1C[C@H](C)[C@@H](CN(C)CC2CCCCC2)Oc2c(NC(=O)c3ccc(-c4nccs4)cc3)cccc2C1=O,i,i,i,nt,nt,nt,nt,nt
C[C@H]1CCCCO[C@H](CN(C)C(=O)C2CCCCC2)[C@@H](C)CN([C@@H](C)CO)C(=O)c2cc(NC(=O)Nc3ccc(C(F)(F)F)cc3)ccc2O1,?,i,121,i,96,111,i,31
COc1ccc(S(=O)(=O)N(C)C[C@@H]2OCCCC[C@@H](C)Oc3ccc(NC(=O)Nc4ccc(F)cc4)cc3C(=O)N([C@@H](C)CO)C[C@H]2C)cc1,i,i,111,nt,107,i,i,i
COc1ccc(NC(=O)c2ccc(OCC(=O)Nc3cccc(C)c3C)cc2)cc1Cl,nt,nt,nt,i,nt,nt,nt,nt
COc1ccc2c3c(n(C)c2c1)[C@H](CO)N(C(=O)Nc1ccc(F)cc1)CC31CCN(Cc2ccccc2F)CC1,i,i,nt,nt,nt,nt,nt,nt
Cc1c(Cl)cccc1NC(=O)CN(c1ccc(F)cc1)S(C)(=O)=O,nt,nt,nt,i,nt,nt,nt,nt
COc1ccc(CNC(=O)C[C@@H]2C=C[C@H](NS(=O)(=O)c3cccc(OC)c3)[C@@H](CO)O2)cc1,nt,i,nt,i,nt,nt,nt,nt
COc1ccc([N+](=O)[O-])cc1NC(=O)COc1ccc(C(C)(C)C)cc1Br,nt,nt,nt,i,nt,nt,nt,nt
COc1ccc2c3c([nH]c2c1)[C@@H](CO)N(C(=O)Nc1ccc(F)cc1)CC31CN(Cc2ccc(F)cc2)C1,i,i,nt,nt,nt,nt,nt,nt
CN1CCCCN2[C@@H](CO)[C@@H](c3ccc(/C=C/c4ccccc4)cc3)[C@@H]2C1,i,i,i,nt,nt,nt,nt,nt
COc1cccc(-c2ccc([C@H]3[C@@H](CO)N4CCCCN(Cc5cncnc5)C[C@H]34)cc2)c1,i,i,99.5,nt,108.0,i,i,45.4
C[C@H]1CCCCO[C@H](CN(C)Cc2ccc3c(c2)OCO3)[C@@H](C)CN([C@@H](C)CO)C(=O)c2cc(NC(=O)Nc3cccc4ccccc34)ccc2O1,i,i,i,i,nt,nt,nt,nt
C[C@H](CO)N1C[C@H](C)[C@@H](CN(C)C(=O)Nc2ccc3c(c2)OCO3)Oc2ncc(-c3cncnc3)cc2C1=O,i,i,104,i,i,i,i,i
C[C@@H]1CN([C@H](C)CO)C(=O)c2cc(NC(=O)Nc3cccc4ccccc34)ccc2O[C@@H](C)CCCCO[C@@H]1CN(C)Cc1ccc2c(c1)OCO2,-89,i,?,i,98,109,i,38
C[C@H](CO)N1C[C@H](C)[C@H](CN(C)C(=O)Nc2ccc(C(F)(F)F)cc2)Oc2c(cccc2N(C)C)C1=O,i,i,96,i,i,i,i,i
C/C=C/c1ccc([C@@H]2[C@@H](CO)N3CCCCN(S(=O)(=O)c4cccc(C)c4)C[C@@H]23)cc1,i,i,108,nt,100,i,i,73
CCC(=O)N1CCCCN2[C@H](C1)[C@@H](c1ccc(C#Cc3ccccc3F)cc1)[C@@H]2CO,i,i,100,nt,100,i,50,105
COc1cccc(NC(=O)Nc2ccc3c(c2)C(=O)N(C)C[C@H](OC)[C@@H](C)CN[C@H](C)CO3)c1,i,i,i,i,nt,nt,nt,nt
C[C@@H]1CN([C@@H](C)CO)C(=O)c2cc(NC(=O)Nc3ccc4c(c3)OCO4)ccc2O[C@@H](C)CCCCO[C@H]1CN(C)C(=O)C1CCCCC1,i,i,i,nt,nt,nt,nt,nt
Cc1ccc(OCC(=O)NC(=S)Nc2cc(-c3nc4ncccc4o3)ccc2C)cc1,nt,nt,nt,i,nt,nt,nt,nt
C[C@@H]1CN([C@H](C)CO)C(=O)c2cccc(NC(=O)c3nc4ccccc4s3)c2O[C@H]1CN(C)C(=O)Nc1ccc(C(F)(F)F)cc1,-86,i,93,i,?,?,i,50
SMILES,Pf Dd2 growth,KDM4C inh,T cruzi growth-1,IDH1 mut inh,T cruzi growth-2,T cruzi growth-3,3T3 cytotox,3T3 cytotox 2
OC[C@@H]1Nc2ccc(C#Cc3ccc(F)cc3)cc2[C@@H]2[C@H]1CCN2Cc1ccc2c(c1)OCO2,i,i,134,nt,103,107,38,103
O=C(NC[C@@H]1[C@H](c2ccccc2)[C@H](CO)N1C(=O)C1CC1)NC1CCCC1,i,i,i,nt,nt,nt,nt,nt
COCC(=O)Nc1ccc2c(c1)C(=O)N(C)C[C@H](OC)[C@H](C)CN(Cc1cc(F)ccc1F)[C@H](C)CO2,i,i,105,i,i,i,i,?
CC(C)NC(=O)N(C)C[C@H]1Oc2c(NC(=O)C3CC3)cccc2C(=O)N([C@@H](C)CO)C[C@H]1C,i,i,i,nt,nt,nt,nt,nt
CN(C)C(=O)c1cccc(-c2ccc([C@H]3[C@@H](CO)N4CCCCN(C(=O)C5CCCC5)C[C@@H]34)cc2)c1,i,nt,102,nt,103,98,i,i
CCS(=O)(=O)Nc1ccc2c(c1)C(=O)N(C)C[C@H](OC)[C@H](C)CN(Cc1ccccn1)[C@H](C)CO2,i,i,99,i,i,i,i,i
C[C@@H]1CN([C@@H](C)CO)C(=O)c2cc(NS(=O)(=O)c3ccc(Cl)cc3)ccc2O[C@@H]1CN(C)Cc1ccc(-c2ccccc2)cc1,i,i,?,i,?,i,82.1,103.5
CC(C)C#Cc1ccc([C@H]2[C@@H](C#N)N(C(=O)c3ccccn3)[C@H]2CO)cc1,i,i,?,nt,99.8,103.1,i,i
CCC(=O)N1CCCCN2[C@H](CO)[C@H](c3ccc(C#Cc4ccccc4F)cc3)[C@@H]2C1,i,i,120,nt,99,i,69,58
COc1ccccc1-c1ccc([C@@H]2[C@H](CO)N3CCCCN(C(=O)CN4CCOCC4)C[C@@H]23)cc1,i,i,i,nt,nt,nt,nt,nt
N#Cc1cccc(-c2ccc3c(c2)[C@H]2[C@H](CCN2S(=O)(=O)c2ccccc2F)[C@H](CO)N3)c1,i,i,110,nt,i,i,47,74
Cc1cc(Nc2cnn(-c3nc4ccccc4o3)c(=O)c2Cl)ccc1Br,nt,nt,nt,i,nt,nt,nt,nt
Cc1ccc(-c2nc3ncccc3o2)cc1NC(=O)COc1ccc(C2CCCCC2)cc1,nt,nt,nt,i,nt,nt,nt,nt

# Bioassay records (PubChem BioAssay)
